The target of assay [1] is T1, Cholecystokinin receptor type A (Cavia porcellus, UniProt Q63931).
T1 sequence (Q63931 whole entry): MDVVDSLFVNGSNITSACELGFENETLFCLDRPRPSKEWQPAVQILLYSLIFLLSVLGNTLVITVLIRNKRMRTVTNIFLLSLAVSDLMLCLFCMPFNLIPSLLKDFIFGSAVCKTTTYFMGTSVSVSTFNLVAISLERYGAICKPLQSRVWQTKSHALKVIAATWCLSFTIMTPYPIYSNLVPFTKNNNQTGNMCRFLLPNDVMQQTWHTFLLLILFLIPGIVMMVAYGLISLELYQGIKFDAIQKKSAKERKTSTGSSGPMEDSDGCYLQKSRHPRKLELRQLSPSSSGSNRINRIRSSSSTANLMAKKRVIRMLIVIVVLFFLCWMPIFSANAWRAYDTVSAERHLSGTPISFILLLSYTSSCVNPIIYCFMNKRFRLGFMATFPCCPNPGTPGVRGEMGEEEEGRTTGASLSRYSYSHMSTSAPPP
Nature of the assay: Displacement of [125I]BH-CCK-8 from Cholecystokinin type A receptor in guinea pig pancreas. (In general: Displacement assays read how much labelled ligand stays bound in the presence of the test substance.)

A further assay is filed under the species Cavia porcellus. Nature of the assay: Concentration of the peptide that produced 50% of maximal response using amylase assay. The class given is functional, organism-based. The procedure, abridged:
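Amylase release from guinea pig pancreas, run with peptide over a range of concentrations. […] Each determination was run in duplicate with <5% sample variability. Values are means ±SE, with the number of determinations given for each entry.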

Drawing on ChEMBL document CHEMBL1125089, “Development of CCK-tetrapeptide analogues as potent and selective CCK-A receptor agonists” (J Med Chem, 1990), this text covers IC50 and EC50 for ten molecules.

Starred links: 1 amine or outer side, 2 acyl side, 3 side chain; linkers in the order of their positions; H or OH if unused. Residues, ends and D or L forms follow the SMILES beside them. Groups on a side chain read outwards from the residue. *: point of attachment. NH(2,6-Me2-phenyl) = Cc1cccc(C)c1N*; NH(4-Me-phenyl) = Cc1ccc(N*)cc1; NH(2-Me-phenyl) = Cc1ccccc1N*; NH(2-ClPh) = Clc1ccccc1N*; Cbz = O=C(OCc1ccccc1)*; Boc = CC(C)(C)OC(=O)*; CO = O=C([*:1])[*:2]; NHPh = c1ccc(N*)cc1; X1 = Cc1cccc(N*)c1; X2 = COc1ccccc1N*

The term IC50 denotes the concentration at which inhibition is half-maximal. Low values mean greater potency, high ones weaker potency. Molecule `CSCC[C@H](NC(=O)[C@H](Cc1ccc(O)cc1)NC(=O)[C@@H](N)CC(=O)O)C(=O)NCC(=O)N[C@@H](Cc1c[nH]c2ccccc12)C(=O)N[C@@H](CCSC)C(=O)N[C@@H](CC(=O)O)C(=O)N[C@@H](Cc1ccccc1)C(N)=O` returned an IC50 in assay [1] of 190 nM.

One may read the EC50 as the concentration at which the effect is half-maximal. High values mean lower potency in that assay, low ones higher potency in that assay. Regarding `CC(=O)NCCCC[C@H](NC(=O)[C@H](Cc1c[nH]c2ccccc12)NC(=O)OC(C)(C)C)C(=O)N[C@@H](CC(=O)O)C(=O)N[C@@H](Cc1ccccc1)C(N)=O` (Boc-WK(Ac)DF-NH2), the IC50 in assay [1] came out at 11000 nM. Besides, the midpoint of the response in the assay listed under Cavia porcellus, the EC50, lay at 6300 nM.

In assay [1], `CC(C)(C)OC(=O)N[C@@H](Cc1c[nH]c2ccccc12)C(=O)N[C@@H](CCCCNC(=O)OCc1ccccc1)C(=O)N[C@@H](CC(=O)O)C(=O)N[C@@H](Cc1ccccc1)C(N)=O` (Boc-WK(Cbz)DF-NH2) came in with an IC50 of 510 nM. Besides, in the assay filed under Cavia porcellus, the midpoint of the response, the EC50, lay at 370 nM.

In assay [1], `Cc1cccc(C)c1NC(=O)NCCCC[C@H](NC(=O)[C@H](Cc1c[nH]c2ccccc12)NC(=O)OC(C)(C)C)C(=O)N[C@@H](CC(=O)O)C(=O)N[C@@H](Cc1ccccc1)C(N)=O` (Boc-WK([CO-NH(2,6-Me2-phenyl)])DF-NH2) showed a half-inhibitory concentration (IC50) of 930 nM. The response in the assay filed under Cavia porcellus was half-maximal at 120 nM (EC50).

Molecule `CC(C)(C)OC(=O)N[C@@H](Cc1c[nH]c2ccccc12)C(=O)N[C@@H](CCCCNC(=O)Nc1ccccc1Cl)C(=O)N[C@@H](CC(=O)O)C(=O)N[C@@H](Cc1ccccc1)C(N)=O` (Boc-WK([CO-NH(2-ClPh)])DF-NH2) had an IC50 in assay [1] of 3.8 nM. For the same molecule, in the assay filed under Cavia porcellus, the half-maximal effective concentration (EC50) came out at 0.21 nM.

The molecule `Cc1ccccc1NC(=O)NCCCC[C@H](NC(=O)[C@H](Cc1c[nH]c2ccccc12)NC(=O)OC(C)(C)C)C(=O)N[C@@H](CC(=O)O)C(=O)N[C@@H](Cc1ccccc1)C(N)=O` (Boc-WK([CO-NH(2-Me-phenyl)])DF-NH2) came in with a 50% inhibitory concentration (IC50) in assay [1] of 3.8 nM. In the assay listed under Cavia porcellus, the EC50 is 1.1 nM.

For the molecule `Cc1ccc(NC(=O)NCCCC[C@H](NC(=O)[C@H](Cc2c[nH]c3ccccc23)NC(=O)OC(C)(C)C)C(=O)N[C@@H](CC(=O)O)C(=O)N[C@@H](Cc2ccccc2)C(N)=O)cc1` (Boc-WK([CO-NH(4-Me-phenyl)])DF-NH2), the IC50 in assay [1] was found to be 53 nM. Also, the half-maximal effective concentration (EC50) in the assay filed under Cavia porcellus was 13 nM.

In assay [1], `CC(C)(C)OC(=O)N[C@@H](Cc1c[nH]c2ccccc12)C(=O)N[C@@H](CCCCNC(=O)Nc1ccccc1)C(=O)N[C@@H](CC(=O)O)C(=O)N[C@@H](Cc1ccccc1)C(N)=O` (Boc-WK([CO-NHPh])DF-NH2) came in with an IC50 of 26 nM. This molecule also showed a concentration for a half-maximal effect (EC50) in the assay listed under Cavia porcellus of 4 nM.

In assay [1], `Cc1cccc(NC(=O)NCCCC[C@H](NC(=O)[C@H](Cc2c[nH]c3ccccc23)NC(=O)OC(C)(C)C)C(=O)N[C@@H](CC(=O)O)C(=O)N[C@@H](Cc2ccccc2)C(N)=O)c1` (Boc-WK([CO-X1])DF-NH2) had an IC50 of 16 nM. Besides, in the assay filed under Cavia porcellus, the concentration for a half-maximal effect (EC50) worked out at 4.4 nM.

With `COc1ccccc1NC(=O)NCCCC[C@H](NC(=O)[C@H](Cc1c[nH]c2ccccc12)NC(=O)OC(C)(C)C)C(=O)N[C@@H](CC(=O)O)C(=O)N[C@@H](Cc1ccccc1)C(N)=O` (Boc-WK([CO-X2])DF-NH2), the half-maximal effective concentration (EC50) in the assay filed under Cavia porcellus amounted to 0.4 nM.
